Rows were chosen to be rich in hits. Some 3.1% of all compounds tested hit in one or more screens of this group.
PRMT1 inh: inhibitors of human PRMT1. recombinant PRMT1, activity-based probe fluorescence polarization. inhibition, % at 2.79 µM. 1.3% of 370,000 active;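 active = inhibition above about 21% made by adding two undisclosed values, limit read from the data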
ABHD5 PLIN5 PPI: ABHD5-PLIN5 protein interaction inhibition; Q00G26+Q8WTS1; Split G. princeps luciferase complementation, luminescence, 4 h; AID 602281; 0.78% of 360,000 active; inhibition, % at 4 µM;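 active = inhibition above the mean inhibition across every tested compound plus 3 SD, cut at about 22% in these data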;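 also: 0% = DMSO only wells and the 100% control is not disclosed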
Target sequence (Q00G26 whole entry, looked up): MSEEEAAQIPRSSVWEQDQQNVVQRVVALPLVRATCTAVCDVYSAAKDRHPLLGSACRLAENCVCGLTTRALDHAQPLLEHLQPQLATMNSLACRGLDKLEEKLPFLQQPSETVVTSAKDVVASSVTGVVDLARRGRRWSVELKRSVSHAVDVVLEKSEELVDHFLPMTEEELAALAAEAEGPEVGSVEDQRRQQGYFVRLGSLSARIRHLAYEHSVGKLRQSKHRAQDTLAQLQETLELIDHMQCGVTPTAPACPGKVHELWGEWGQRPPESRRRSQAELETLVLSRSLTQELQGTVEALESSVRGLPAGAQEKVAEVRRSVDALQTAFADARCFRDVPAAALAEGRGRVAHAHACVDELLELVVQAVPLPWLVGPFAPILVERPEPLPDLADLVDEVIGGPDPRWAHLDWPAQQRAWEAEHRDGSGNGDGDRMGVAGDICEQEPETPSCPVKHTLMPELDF
Target sequence (Q8WTS1 whole entry, looked up): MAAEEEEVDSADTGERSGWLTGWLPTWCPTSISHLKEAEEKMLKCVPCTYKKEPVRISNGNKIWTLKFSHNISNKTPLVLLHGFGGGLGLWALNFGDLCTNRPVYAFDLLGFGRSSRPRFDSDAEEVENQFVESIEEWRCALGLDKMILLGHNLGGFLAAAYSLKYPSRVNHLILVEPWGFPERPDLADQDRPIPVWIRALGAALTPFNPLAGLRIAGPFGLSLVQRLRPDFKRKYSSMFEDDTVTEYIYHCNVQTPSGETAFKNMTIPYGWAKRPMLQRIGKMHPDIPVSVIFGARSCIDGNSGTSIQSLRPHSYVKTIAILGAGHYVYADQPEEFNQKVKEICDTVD
LEDGF integ inh: blocks HIV-1 LEDGF/p75-dependent DNA integration | TR-FRET IN-LEDGF/p75 DNA integration, Eu/Cy5 | inhibition, % at 3.7 µM | 0.64% of 370,000 active | AID 743269;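 active = inhibition above the screen-wide mean plus 3 SD, cut at about 13% in these data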;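 also: signal is the Cy5 over europium emission ratio at 671 and 618 nm; 0% = plate median of compound wells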
RBBP9 inhibitor: inhibitors of human serine hydrolase RBBP9; 0.2% of 220,000 active; inhibition, % at 7.94 µM; O75884; recombinant RBBP9, FP-Rh probe fluorescence polarization;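 active = inhibition above the campaign mean of all tested compounds plus 3 SD, cut at about 14% in these data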;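 also: plate controls were DMSO wells with RBBP9 for no effect and wells lacking RBBP9 protein for full effect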
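Test system: recombinant human RBBP9. Quantity: 2.5 µM RBBP9 dispensing solution, before mixing. Detection: FP readout at 525/598 nm. Reagent: Serine-hydrolase probe FP-Rh, 375 nM pre-mixing. Measure: % inhibition. Control set: DMSO-treated enzyme wells and wells lacking RBBP9. Buffer or medium: Tris-NaCl-Pluronic buffer, pH 8.0. Times: preincubation 30 min plus labeling 45 min at 25 °C.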
MBD2 inh: blocks human MBD2 binding to methylated DNA; Q9UBB5; TR-FRET, MBD2 binding to methylated oligonucleotide; inhibition, % at 4.4 µM; 0.31% of 370,000 active; in the data active = inhibition above about 13%
UHRF1 binding: human UHRF1 methylated DNA binding inhibitors | inhibition, % at 4.4 µM | AID 687016 | Q96T88 | 0.75% of 370,000 active | UHRF1 binding to methylated oligo, TR-FRET; in the data active = inhibition above about 21%;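 also: UHRF1 SRA domain binding a hemimethylated CpG hairpin DNA probe; 0% = median of test compound wells and 100% = reference inhibitor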
IN multimer act: activates HIV-1 integrase multimerization in LEDGF counter-screen | shares compounds with LEDGF integ inh | TR-FRET HIV-1 integrase multimerization, biochemical | activation, % at 7.7 µM | 17% of 2,000 active | AID 1053131; in the data active = activation above about 8.9%
TR-FRET interf: TR-FRET optical interference, LEDGF/p75 integration counter-screen. shares compounds with LEDGF integ inh. TR-FRET optical interference counterscreen, HIV-1 IN multimerization. inhibition, % at 7.7 µM. 2,000 tested, under 10 active. AID 1053135;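 active = inhibition above the mean over all tested compounds plus 3 SD, which no compound reached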;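 also: 0% = integrase with antibodies and DMSO and 100% = antibodies without integrase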
IN-LEDGF confirm: LEDGF/p75-dependent HIV-1 integration inhibition, confirmation | shares compounds with LEDGF integ inh | TR-FRET LEDGF/p75-dependent HIV-1 integration, biochemical | inhibition, % at 3.7 µM | 36% of 2,000 active; in the data active = inhibition above about 14%
* hit, by the source's call; / = no result shown.

SMILES	PRMT1 inh	ABHD5 PLIN5 PPI	LEDGF integ inh	RBBP9 inhibitor	MBD2 inh	UHRF1 binding	IN multimer act	TR-FRET interf	IN-LEDGF confirm
COc1ccc(OC)c(C2CC(=O)N3CN(c4ccccc4)CSC3=C2C#N)c1 (stereo not drawn)	6.5	-12.5	-0.8	-6.5	1.0	-2.2	/	/	/
CCCCCCCCN1C(=O)[C@@H](CC(=O)NCc2cccc(C(F)(F)F)c2)C[C@@]2(C(=O)OC)C1=C[C@H](C(C)C)O[C@@H]2C1CC1	-1.3	/	3.0	/	-6.2	-0.5	/	/	/
Oc1ccc(/C=N/Nc2ncnc3c2ncn3Cc2ccccc2)cc1O	0.2	12.5	17.9*	-2.5	8.2	4.0	57.2*	-205.2	66.0*
CN(C(=O)COC(=O)c1cc2ccccc2cc1O)c1c(N)n(Cc2ccccc2)c(=O)[nH]c1=O	4.7	-5.9	-2.0	/	1.4	-0.4	/	/	/
Cc1nc2sc(C(c3ccco3)N3CCC(C)CC3)c(O)n2n1 (stereo not drawn)	21.6*	4.9	13.4*	-5.0	2.5	-2.0	-2.8	14.3	-2.5
CC(C)C[C@H](NC(=O)c1ccc(Cl)cc1Cl)C(=O)N1CCC[C@H]1C(=O)NCc1ccccc1	1.4	/	-0.8	/	0.8	-0.6	/	/	/
Cc1cc(-c2cc(C)c(N)cc2C)c(C)cc1N	1.3	-2.1	13.5*	/	1.2	0.8	1.9	-9.5	1.1
O=C(NCc1ccccc1)C1Nc2ccc(OC(F)(F)F)cc2C2C=CCC12 (stereo not drawn)	12.5	12.3	22.1*	/	-3.4	-1.8	0.6	-2.2	-8.0
NC(c1csc(Nc2cc(Oc3ccccc3)ncn2)n1)C1CCCCC1 (stereo not drawn)	-4.1	-7.3	13.4*	/	-7.4	-1.8	-0.1	0.7	-6.7
NC(=O)C1CCCN(CC(O)COCc2ccc(Cl)cc2)C1 (stereo not drawn)	-3.4	5.2	78.4*	/	1.1	-2.7	0.6	-2.3	-1.5
O=C(C=Cc1ccccc1)c1cc(Br)ccc1O	-3.7	16.8	1.2	/	-3.7	-0.5	/	/	/
O=C(Nc1ccc(Cl)c(Cl)c1)c1ccc(Cl)c(Cl)c1	0.6	-16.2	1.6	-76.1	4.2	4.0	/	/	/
NC(=O)[C@@H]1CCCN1C(=O)[C@@H](Cc1ccccc1)NC(=O)[C@H]1O[C@@H](n2ccc(=O)[nH]c2=O)[C@H](O)[C@@H]1O	-0.3	/	-1.4	/	-1.5	-0.2	/	/	/
C#CCCCN([C@H](C(=O)OC)C(C)C)S(=O)(=O)c1ccc(F)cc1Br	1.8	/	2.5	/	-8.2	0.3	/	/	/
C[C@H]1C2CC(OC(=O)Nc3ccc(F)cc3)C(C2)[C@H]2CCCCN21 (stereo partly drawn)	3.0	/	-1.2	/	0.8	3.0	/	/	/
C[C@@H]1C[C@H](O)CCCCCC(=O)Cc2cc(O)cc(O)c2C(=O)O1	-1.1	/	1.1	/	0.2	1.0	/	/	/
CC1(C)N([O-])C(c2cccs2)=C[N+]1=O	-3.0	3.1	24.2*	0.2	-2.7	1.1	1.1	-5.7	29.0*
CCCCN1CCN(C(=O)c2ccc(CNC(=O)c3cccc(Br)c3)cc2)CC1	-1.7	/	3.7	/	-2.4	-1.9	/	/	/
N#CC(CC(=O)OCc1ccccc1)NC(=O)OCc1ccccc1 (stereo not drawn)	0.1	-4.1	33.0*	/	0.5	-0.4	-1.2	6.2	-2.6
O=C(Cn1cc(COc2ccc(-n3cccc3)cc2)nn1)NS(=O)(=O)c1ccccc1C(F)(F)F	17.1	0.4	26.6*	/	1.4	6.5	1.3	-4.8	-13.5
C[C@H](CO)N1C[C@H](C)[C@@H](CN(C)S(=O)(=O)c2ccc(F)cc2)Oc2ncc(Br)cc2C1=O	4.3	/	-0.2	/	2.9	16.9	/	/	/
COc1ccc(Cl)cc1NC(=O)NNC(=O)C(=O)Nc1ccc(F)cc1	-3.6	17.7	64.9*	/	-0.2	-2.3	-0.4	1.9	4.0
COc1cccc(-c2ccc3c(c2)[C@@H]2C[C@H]4[C@@H](CN2CC3)[C@H](C)ON4C)c1	-3.9	/	4.0	/	0.2	-3.3	/	/	/
O=c1[nH]c(-c2ccccc2)nn1-c1ccc(Br)cc1Br	-0.4	-2.5	26.1*	/	1.6	-2.9	0.7	-3.6	4.7
CCOC(=O)[C@]12CCCCC/C=C\1N(CCc1ccc(Cl)cc1)C(=O)[C@H]2CC(=O)NCCc1ccccc1OC	1.6	/	18.0*	/	2.6	-2.4	-0.2	1.0	-3.7
SMILES	PRMT1 inh	ABHD5 PLIN5 PPI	LEDGF integ inh	RBBP9 inhibitor	MBD2 inh	UHRF1 binding	IN multimer act	TR-FRET interf	IN-LEDGF confirm
COC(=O)c1sccc1NS(=O)(=O)c1ccc(OC)cc1	-3.3	1.0	-3.5	1.6	-0.1	-2.0	/	/	/
COc1ccc(-c2csc(NC(=O)c3cccs3)c2C(=O)O)cc1OC	-7.6	-1.4	17.9*	3.1	4.9	0.0	1.5	-7.6	10.1
COC(=O)C1=C(C(=O)OC)[C@@]2([C@H](Cc3ccc(C)cc3)Nc3ccccc3)C=C[C@@H]1O2	0.1	/	-1.4	/	2.7	-0.7	/	/	/
COc1ccc(-c2nc3ccccc3c(=O)n2NC(=O)Cc2ccccc2)cc1	-1.6	-1.2	51.8*	2.6	-3.0	-4.0	0.8	-3.9	-5.3
COCC(=O)OC1CCn2c1nc1c2C(=O)C(C)=C(NC(C)=O)C1=O (stereo not drawn)	-2.2	-16.3	16.2*	/	-2.6	13.3	6.0	-21.2	58.4*
Cc1cc(NS(=O)(=O)c2ccc(NC(=O)Cc3ccccc3)cc2)no1	4.2	/	-3.4	/	-4.5	-2.2	/	/	/
Cc1nnc(NC(=O)c2cc(-c3ccco3)nc3ccccc23)s1	17.9	4.2	16.4*	/	6.5	25.8*	3.4	-16.9	29.5*
O=C(CCCCCN1C(=O)c2ccccc2C1=O)NC1CCCC1	0.1	-8.1	65.6*	2.6	0.7	-0.8	0.5	-2.3	-2.8
C[C@H](O)[C@@H]1C(=O)N2CCc3c([nH]c4c(-c5ccc6c(c5)OCO6)cccc34)[C@@H]2C[C@@H]1N(C)C(=O)c1ccccc1F	2.8	/	-3.9	/	4.1	1.0	/	/	/
O=C(N/N=C\c1c(O)ccc2ccccc12)c1ccc(S(=O)(=O)N2CCCCC2)cc1	1.5	-3.8	41.0*	8.5	-6.8	1.0	-0.3	1.2	-5.1
C[C@H]1COc2cc(Br)ccc2S(=O)(=O)N1Cc1cn(Cc2ccccc2)nn1	-3.4	/	-2.5	/	-0.2	1.7	/	/	/
O=C(COC(=O)c1cc(S(=O)(=O)N2CCOCC2)ccc1Cl)NC1CCCCC1	0.8	-0.7	19.3*	/	-5.6	4.4	0.5	-1.8	-0.8
COc1ccc(Cl)cc1NC(=O)NNC(=O)c1ccccn1	-2.4	-1.7	2.4	/	-1.8	1.8	/	/	/

From PubChem
